Source: ChEMBL document CHEMBL4706639, “Discovery of Novel Azetidine Amides as Potent Small-Molecule STAT3 Inhibitors” (J Med Chem, 2021)
Blank lines part the entries; values can stand above or below the molecule they belong to. Calls of active or inactive are those of the source. The calls are words filed in the database; no cut-off is given here.

Tests used:
[1] = biological target: Signal transducer and activator of transcription 3 (Mus musculus, UniProt P42227); assay: Inhibition of oligonucleotide [32P]-labelled 5'-AGCITCATTTCCCGTAAATCCCTA probe binding to STAT3 SH2 domain (unknown origin) preincubated for 30 mins followed by hSIE probe addition by EMSA analysis
[2] = system: MCF-10A; assay: Cytotoxicity against human MCF-10A cells assessed as reduction in cell viability incubated for 72 hrs by CyQuant assay; format: cell-based
[3] = system: MDA-MB-468; assay: Antiproliferative activity against human MDA-MB-468 cells harbouring STAT3 assessed as reduction in cell viability incubated for 72 hrs by CyQuant assay; format: functional, cell-based; conditions: MDA-MB-468, 72 h
[4] = system: MDA-MB-231; assay: Antiproliferative activity against human MDA-MB-231 cells assessed as reduction in cell viability at 2 uM incubated for 24 hrs by Trypan blue exclusion dye based phase contrast microscopic analysis; format: functional
Procedure, shortened: (§1)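 Cells in 6-well culture, untreated or treated once with 2 μM compound. Harvested every 24 h (up to 96 h) and counted as viable cells by trypan blue exclusion under phase-contrast microscopy. Counts plotted against duration of treatment.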

[5] = system: MDA-MB-231; assay: Anticlonogenic activity against human MDA-MB-231 cells assessed as inhibition of colony formation at 0.5 to 1 uM incubated for 4 hrs by crystal violet staining based assay; format: functional, cell-based; conditions: dose 0.5-1 µM
Procedure, shortened: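 MDA-MB-231 cells seeded as single-cell cultures (250 cells per well), treated once the next day with compound at 0–1 μM and grown until large colonies were visible. Colonies stained with crystal violet for 4 h and photographed. Three independent determinations.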

[6] = biological target: Signal transducer and activator of transcription 3 (Homo sapiens) (UniProt P40763); assay: Inhibition of oligonucleotide [32P]-labelled 5'-AGCITCATTTCCCGTAAATCCCTA hSIE probe binding to STAT3 in human MDA-MB-468 cell nuclear extract at 5 uM by EMSA analysis; conditions: time upper […], TDE = time-dependent effect
[7] = system: MDA-MB-231; assay: Antiproliferative activity against human MDA-MB-231 cells assessed as reduction in cell viability incubated for 72 hrs by CyQuant assay; format: functional, cell-based; conditions: MDA-MB-231, 72 h
[8] = biological target: Signal transducer and activator of transcription 3 (Homo sapiens) (UniProt P40763); assay: Binding affinity to STAT3 (unknown origin) assessed as change in enthalpy by isothermal titration calorimetry
[9] = system: MCF7; assay: Antiproliferative activity against human MCF7 cells assessed as reduction in cell viability incubated for 72 hrs by CyQuant assay; format: functional, cell-based; conditions: MCF7, 72 h
[10] = biological target: Signal transducer and activator of transcription 3 (Homo sapiens) (UniProt P40763); assay: Inhibition of STAT3 phosphorylation at Y705 residues in human MDA-MB-468 whole cell lysate at 3 uM at 24 hrs by immunoblotting analysis; format: subcellular
Procedure, shortened: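 MDA-MB-468 cells (DMEM, 10% heat-inactivated FBS) treated with 3 μM compound for 3–24 h or 0.05% DMSO; equal-protein whole-cell RIPA lysates run on SDS-PAGE and immunoblotted for pY705STAT3, total STAT3 and tubulin. Representative of two to three independent determinations.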

[11] = biological target: Signal transducer and activator of transcription 3 (Homo sapiens) (UniProt P40763); assay: Binding affinity to STAT3 (unknown origin) assessed as change in entropy by isothermal titration calorimetry
[12] = system: MCF7; assay: Antiproliferative activity against human MCF7 cells assessed as reduction in cell viability at 2 uM incubated for 24 hrs by Trypan blue exclusion dye based phase contrast microscopic analysis; format: functional; procedure, shortened: as §1
[13] = Inhibition of oligonucleotide [32P]-labelled 5'-AGATTTCTAGGAATTCAA probe binding to STAT5 homodimer in mouse NIH3T3 nuclear extract preincubated for 30 mins followed by MGFe probe addition by EMSA analysis
[14] = biological target: Signal transducer and activator of transcription 3 (Homo sapiens) (UniProt P40763); assay: Inhibition of oligonucleotide [32P]-labelled 5'-AGCITCATTTCCCGTAAATCCCTA hSIE probe binding to STAT3 in human MDA-MB-468 cell nuclear extract at 0.5 to 5 uM incubated for 3 hrs by EMSA analysis; conditions: dose 0.5-5 µM
[15] = biological target: Signal transducer and activator of transcription 3 (Homo sapiens) (UniProt P40763); assay: Inhibition of STAT3 phosphorylation at Y705 residues in human MDA-MB-468 whole cell lysate at 0.5 to 2 uM incubated for 2 hrs by immunoblotting analysis; format: subcellular; conditions: dose 0.5-2 µM
[16] = system: MDA-MB-231; assay: Antiproliferative activity against human MDA-MB-231 cells harbouring STAT3 assessed as reduction in cell viability at upto 10 uM incubated for 72 hrs by CyQuant assay; format: functional, cell-based; conditions: MDA-MB-231, 72 h

Signal transducer and activator of transcription 3 (Homo sapiens), sequence (P40763 whole entry): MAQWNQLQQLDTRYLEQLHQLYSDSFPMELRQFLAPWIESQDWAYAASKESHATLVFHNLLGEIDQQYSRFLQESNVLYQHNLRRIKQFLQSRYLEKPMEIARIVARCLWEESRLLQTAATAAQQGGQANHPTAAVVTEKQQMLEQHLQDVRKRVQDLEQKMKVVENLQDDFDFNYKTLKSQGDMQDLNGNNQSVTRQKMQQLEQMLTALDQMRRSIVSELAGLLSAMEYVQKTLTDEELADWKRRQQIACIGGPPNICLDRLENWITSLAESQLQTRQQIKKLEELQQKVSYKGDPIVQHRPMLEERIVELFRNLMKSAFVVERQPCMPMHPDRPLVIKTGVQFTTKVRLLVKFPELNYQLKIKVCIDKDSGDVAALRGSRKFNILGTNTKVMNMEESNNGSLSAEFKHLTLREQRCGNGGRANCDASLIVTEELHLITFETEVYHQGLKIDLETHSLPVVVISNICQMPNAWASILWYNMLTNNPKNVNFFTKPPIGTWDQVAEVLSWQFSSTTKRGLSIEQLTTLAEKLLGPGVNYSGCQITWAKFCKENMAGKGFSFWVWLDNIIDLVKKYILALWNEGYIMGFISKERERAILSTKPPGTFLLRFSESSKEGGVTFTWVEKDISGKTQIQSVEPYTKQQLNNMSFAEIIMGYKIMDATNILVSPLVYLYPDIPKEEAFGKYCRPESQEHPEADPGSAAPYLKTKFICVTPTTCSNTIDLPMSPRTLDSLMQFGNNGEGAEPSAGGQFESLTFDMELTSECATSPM
Signal transducer and activator of transcription 3, sequence (P42227 whole entry, the tested form may be a part): as the sequence (P40763 whole entry) above, with E760D counted along it

Structure (SMILES): O=C(O)c1ccc(N(Cc2ccc(C3CCCCC3)cc2)C(=O)[C@H]2CCN2S(=O)(=O)c2c(F)c(F)c(F)c(F)c2F)c(F)c1
IC50 [13]: 17.5 µM | EC50 [7]: > 10 µM

Structure (SMILES): O=C(NO)c1ccc(N(Cc2cnc(C3CCCCC3)cn2)C(=O)[C@H]2CCN2S(=O)(=O)c2c(F)c(F)c(F)c(F)c2F)c(F)c1
IC50 [1]: > 2 µM

Structure (SMILES): CC(=O)c1cc2c(o1)C(=O)c1ccccc1C2=O [NAPABUCASIN]
inhibition [14]: Active | inhibition [15]: Active | EC50 [16]: 1.8 µM | EC50 [9]: 1.49 µM

Second part, led by results:

IC50 [1]: > 2 µM
Structure (SMILES): NC(=O)c1ccc(N(Cc2ccc(C3CCCCC3)cn2)C(=O)[C@H]2CCN2S(=O)(=O)c2c(F)c(F)c(F)c(F)c2F)c(F)c1

EC50 [3]: 1.9 µM | inhibition [6]: Tde | EC50 [7]: 1.7 µM | deltaH [8]: -4.97 kcal/mol | EC50 [9]: 7 µM | inhibition [10]: inactive | -TdeltaS [11]: -3.25 kcal/mol
Structure (SMILES): O=C1NC(=O)c2cc(N(Cc3ccc(C4CCCCC4)cn3)C(=O)[C@H]3CCN3S(=O)(=O)c3c(F)c(F)c(F)c(F)c3F)ccc21
EC50 [2]: 8.1 µM | Activity [4]: Active | inhibition [5]: Active | Activity [12]: inactive
